Measured values as given in ChEMBL document CHEMBL1125010, “Relaxant activity of 4-amido-3,4-dihydro-2H-1-benzopyran-3-ols and 4-amido-2H-1-benzopyrans on guinea pig isolated trachealis” (J Med Chem, 1990).

Assays:
Cavia porcellus [1] = species on record: Cavia porcellus; assay: Inhibition of spontaneous tone in Guinea pig tracheal spiral strips.; format: functional, Trachea
In short: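 Guinea pig isolated trachealis, spontaneous tone. Relaxation is compared with the response to isoprenaline. IC50 is the concentration giving 50% of the isoprenaline response, read from the dose-response curve. Reported as the geometric mean, generally of four or more determinations.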

Cavia porcellus [2] = species on record: Cavia porcellus; assay: Intrinsic activity measured on Guinea pig tracheal spiral strips.; format: functional, Trachea
In short: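 Guinea pig isolated trachealis relaxation. Intrinsic activity is the compound's maximum relaxant response divided by the maximum produced by isoprenaline. Reported as an arithmetic mean.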

Which results are given for `CC1(C)C=C(n2ccccc2=O)c2c[n+]([O-])ccc2O1`?
IC50 (Cavia porcellus [1]; Cavia porcellus, Trachea): > 20000 nM; Intrinsic activity (Cavia porcellus [2]): 0.01

With `CC1(C)C=C(N2CCCCC2=O)c2cc(C#N)ccc2O1` as the compound, how does the IC50 (Cavia porcellus [1]; Cavia porcellus, Trachea) read?
The IC50 was 1100 nM.

And the Intrinsic activity (Cavia porcellus [2])?
The Intrinsic activity was 0.9.

What does the source list for `CC1(C)C=C(N2CCCCC2=O)c2c(cccc2C(F)(F)F)O1`?
IC50 (Cavia porcellus [1]; Cavia porcellus, Trachea): > 20000 nM; Intrinsic activity (Cavia porcellus [2]): 0.11

How did the IC50 (Cavia porcellus [1]; Cavia porcellus, Trachea) turn out when `Cc1ccc2c(c1)[C@@H](N1CCCC1=O)[C@H](O)C(C)(C)O2` was run?
Its IC50 is 13500 nM.

And the Intrinsic activity (Cavia porcellus [2])?
The Intrinsic activity was 0.62.

For `CC1(C)Oc2ccc(C(F)(F)F)cc2[C@@H](N2CCCC2=O)[C@@H]1O`, which IC50 (Cavia porcellus [1]; Cavia porcellus, Trachea) is on record?
The IC50 was 410 nM.

What about the Intrinsic activity (Cavia porcellus [2]) of the same compound?
The Intrinsic activity was 0.92.

With `CC1(C)Oc2cc(C(F)(F)F)ccc2[C@@H](N2CCCC2=O)[C@@H]1O` as the compound, how does the IC50 (Cavia porcellus [1]; Cavia porcellus, Trachea) read?
The IC50 was 730 nM.

What about the Intrinsic activity (Cavia porcellus [2]) of the same compound?
Its Intrinsic activity is 0.9.

Which IC50 (Cavia porcellus [1]; Cavia porcellus, Trachea) does the source give for `CCc1ccc2c(c1)OC(C)(C)[C@@H](O)[C@@H]2N1CCCCC1=O` here?
Its IC50 is 2250 nM.

What about the Intrinsic activity (Cavia porcellus [2]) of the same compound?
Its Intrinsic activity is 0.83.

What does the source list for `CC1(C)Oc2ccc(C#N)cc2[C@@H](n2ccccc2=O)[C@@H]1O` [EMAKALIM]?
IC50 (Cavia porcellus [1]; Cavia porcellus, Trachea): 760 nM; Intrinsic activity (Cavia porcellus [2]): 0.96

What does the source list for `CC1(C)C=C(n2ccccc2=O)c2cc(C(F)(F)F)ccc2O1`?
IC50 (Cavia porcellus [1]; Cavia porcellus, Trachea): 56 nM; Intrinsic activity (Cavia porcellus [2]): 0.97

Which results are given for `CC1(C)C=C(N2CCCCC2=O)c2cc(C(F)(F)F)ccc2O1`?
IC50 (Cavia porcellus [1]; Cavia porcellus, Trachea): 650 nM; Intrinsic activity (Cavia porcellus [2]): 0.89

What does the source list for `CC1(C)Oc2cc(C(F)(F)F)ccc2[C@@H](N2CCCCC2=O)[C@@H]1O` (stereo in doubt; (+)24)?
IC50 (Cavia porcellus [1]): 360 nM; Intrinsic activity (Cavia porcellus [2]): 0.89

For `CC1(C)Oc2ccc(C(F)(F)F)cc2[C@@H](N2CCCCC2=O)[C@@H]1O`, which IC50 (Cavia porcellus [1]; Cavia porcellus, Trachea) is on record?
The IC50 was 58 nM.

And the Intrinsic activity (Cavia porcellus [2])?
Its Intrinsic activity is 0.96.

Which IC50 (Cavia porcellus [1]) does the source give for `CC1(C)Oc2cc(C(F)(F)F)ccc2[C@@H](N2CCCCC2=O)[C@@H]1O` (racemic) here?
The IC50 was 660 nM.

`CC1(C)Oc2ccc(C#N)cc2[C@@H](N2CCCCC2=O)[C@@H]1O` was tested. Which IC50 (Cavia porcellus [1]; Cavia porcellus, Trachea) did it give?
The IC50 was 270 nM.

And the Intrinsic activity (Cavia porcellus [2])?
Its Intrinsic activity is 0.82.

What does the source list for `COC(=O)C1=C(C)NC(C)=C(C(=O)OC)C1c1ccccc1[N+](=O)[O-]` [NIFEDIPINE]?
IC50 (Cavia porcellus [1]; Cavia porcellus, Trachea): > 20000 nM; Intrinsic activity (Cavia porcellus [2]): 0.49

For `CC1(C)C=C(N2CCCCC2=O)c2ccc(C#N)cc2O1`, which IC50 (Cavia porcellus [1]; Cavia porcellus, Trachea) is on record?
Its IC50 is 3960 nM.

What about the Intrinsic activity (Cavia porcellus [2]) of the same compound?
Its Intrinsic activity is 0.86.

`CC1(C)C=C(N2CCC2=O)c2cc(C#N)ccc2O1` was tested. Which IC50 (Cavia porcellus [1]; Cavia porcellus, Trachea) did it give?
Its IC50 is 7500 nM.

And the Intrinsic activity (Cavia porcellus [2])?
Its Intrinsic activity is 0.91.

Which results are given for `Cc1ccc2c(c1)[C@@H](N1CCCCC1=O)[C@H](O)C(C)(C)O2`?
IC50 (Cavia porcellus [1]; Cavia porcellus, Trachea): 1200 nM; Intrinsic activity (Cavia porcellus [2]): 0.92

For `CC1(C)C=C(N2CCCCC2=O)c2cnccc2O1`, which IC50 (Cavia porcellus [1]; Cavia porcellus, Trachea) is on record?
The IC50 was 2200 nM.

What about the Intrinsic activity (Cavia porcellus [2]) of the same compound?
The Intrinsic activity was 0.92.

For `CC1(C)Oc2ccncc2[C@@H](n2ccccc2=O)[C@@H]1O`, which IC50 (Cavia porcellus [1]; Cavia porcellus, Trachea) is on record?
Its IC50 is 5100 nM.

And the Intrinsic activity (Cavia porcellus [2])?
Its Intrinsic activity is 0.81.

With `CC1(C)Oc2ccncc2[C@@H](N2CCCC2=O)[C@@H]1O` as the compound, how does the IC50 (Cavia porcellus [1]; Cavia porcellus, Trachea) read?
Its IC50 is 8600 nM.

And the Intrinsic activity (Cavia porcellus [2])?
The Intrinsic activity was 0.68.

For `CC1(C)Oc2ccc(C#N)cc2C(N2CCCC2=O)C1O` (centres undefined) [CROMAKALIM], which IC50 (Cavia porcellus [1]; Cavia porcellus, Trachea) is on record?
The IC50 was 1100 nM.

And the Intrinsic activity (Cavia porcellus [2])?
Its Intrinsic activity is 0.89.

Which results are given for `CC(C)(C)NCC(O)c1ccc(O)c(CO)c1` (centres undefined) [ALBUTEROL]?
IC50 (Cavia porcellus [1]; Cavia porcellus, Trachea): 18 nM; Intrinsic activity (Cavia porcellus [2]): 0.98

`CC1(C)C=C(n2ccccc2=O)c2cnccc2O1` was tested. Which IC50 (Cavia porcellus [1]; Cavia porcellus, Trachea) did it give?
The IC50 was 2100 nM.

What about the Intrinsic activity (Cavia porcellus [2]) of the same compound?
Its Intrinsic activity is 0.93.

Which IC50 (Cavia porcellus [1]; Cavia porcellus, Trachea) does the source give for `CC(N/C(=N\C#N)Nc1ccncc1)C(C)(C)C` (centres undefined) [PINACIDIL ANHYDROUS] here?
Its IC50 is 3630 nM.

What about the Intrinsic activity (Cavia porcellus [2]) of the same compound?
Its Intrinsic activity is 0.86.

`CC1(C)Oc2ccncc2[C@@H](N2CCCCC2=O)[C@@H]1O` was tested. Which IC50 (Cavia porcellus [1]; Cavia porcellus, Trachea) did it give?
The IC50 was 660 nM.

And the Intrinsic activity (Cavia porcellus [2])?
Its Intrinsic activity is 0.84.

How did the IC50 (Cavia porcellus [1]; Cavia porcellus, Trachea) turn out when `CC1(C)C=C(N2CCCC2=O)c2cnccc2O1` was run?
The IC50 was 6700 nM.

What about the Intrinsic activity (Cavia porcellus [2]) of the same compound?
The Intrinsic activity was 0.67.

Which results are given for `CC1(C)Oc2ccc(C(F)(F)F)cc2[C@@H](n2ccccc2=O)[C@@H]1O`?
IC50 (Cavia porcellus [1]; Cavia porcellus, Trachea): 540 nM; Intrinsic activity (Cavia porcellus [2]): 0.96

How did the IC50 (Cavia porcellus [1]; Cavia porcellus, Trachea) turn out when `CC1(C)C=C(N2CCCC2=O)c2cc(C#N)ccc2O1` was run?
Its IC50 is 1570 nM.

What about the Intrinsic activity (Cavia porcellus [2]) of the same compound?
Its Intrinsic activity is 0.91.

How did the IC50 (Cavia porcellus [1]; Cavia porcellus, Trachea) turn out when `CC1(C)C=C(N2CCCCC2=O)c2ccc(C(F)(F)F)cc2O1` was run?
The IC50 was 2970 nM.

What about the Intrinsic activity (Cavia porcellus [2]) of the same compound?
The Intrinsic activity was 0.97.

With `CC1(C)Oc2cccc(C(F)(F)F)c2[C@@H](N2CCCCC2=O)[C@@H]1O` as the compound, how does the IC50 (Cavia porcellus [1]; Cavia porcellus, Trachea) read?
The IC50 was greater than 20000 nM.

What about the Intrinsic activity (Cavia porcellus [2]) of the same compound?
The Intrinsic activity was 0.13.

With `CC1(C)C=C(N2CCCC2=O)c2ccc(C(F)(F)F)cc2O1` as the compound, how does the IC50 (Cavia porcellus [1]; Cavia porcellus, Trachea) read?
The IC50 was 5100 nM.

And the Intrinsic activity (Cavia porcellus [2])?
Its Intrinsic activity is 0.97.

With `CC1(C)Oc2ccc(C#N)cc2[C@@H](N2CCC2=O)[C@@H]1O` as the compound, how does the IC50 (Cavia porcellus [1]; Cavia porcellus, Trachea) read?
The IC50 was greater than 20000 nM.

Which IC50 (Cavia porcellus [1]; Cavia porcellus, Trachea) does the source give for `CC1(C)Oc2cc(C#N)ccc2[C@@H](N2CCCCC2=O)[C@@H]1O` here?
Its IC50 is greater than 17000 nM.

What about the Intrinsic activity (Cavia porcellus [2]) of the same compound?
Its Intrinsic activity is 0.56.

With `CC1(C)Oc2cc(C(F)(F)F)ccc2[C@@H](N2CCCCC2=O)[C@@H]1O` (stereo in doubt; (-)24) as the compound, how does the IC50 (Cavia porcellus [1]) read?
The IC50 was 12600 nM.

And the Intrinsic activity (Cavia porcellus [2])?
Its Intrinsic activity is 0.69.

For `Cn1c(=O)c2[nH]cnc2n(C)c1=O.Cn1c(=O)c2[nH]cnc2n(C)c1=O.NCCN` [AMINOPHYLLINE], which IC50 (Cavia porcellus [1]; Cavia porcellus, Trachea) is on record?
Its IC50 is 20100 nM.

What about the Intrinsic activity (Cavia porcellus [2]) of the same compound?
Its Intrinsic activity is 0.54.

Which IC50 (Cavia porcellus [1]; Cavia porcellus, Trachea) does the source give for `CC1(C)C=C(n2ccccc2=O)c2cc(C#N)ccc2O1` [BIMAKALIM] here?
Its IC50 is 89 nM.

What about the Intrinsic activity (Cavia porcellus [2]) of the same compound?
Its Intrinsic activity is 0.93.

With `CCc1ccc2c(c1)[C@@H](N1CCCC1=O)[C@H](O)C(C)(C)O2` as the compound, how does the IC50 (Cavia porcellus [1]; Cavia porcellus, Trachea) read?
The IC50 was 2680 nM.

What about the Intrinsic activity (Cavia porcellus [2]) of the same compound?
The Intrinsic activity was 0.92.
